Consider 20 molecules from ChEMBL document CHEMBL4808227, “Induction of apoptosis, cytotoxicity and radiosensitization by novel 3,4-dihydroquinazolinone derivatives” (Bioorg Med Chem Lett, 2021).

As usually defined, the IC50 is the concentration at which inhibition is half-maximal.

SMILES strings stand for the structures. Activity calls are given as the source filed them. The calls are words filed in the database; no cut-off is given here.

In assay [1] the test system is HepG2. Nature of the assay: Cell cycle arrest in human HepG2 cells assessed as accumulation of cells at G0/G1 phase measured by flow cytometry (reference value: 71.6%). Type of assay: functional. Background: Flow cytometry measures light scatter and fluorescence of single cells or particles in a stream.
For assay [2], the system named is HepG2. Nature of the assay: Cytotoxicity against human HepG2 cells measured after 24 hrs by MTT assay. The assay is classed as functional, cell-based. The following applies: HepG2, 24 h. In a few lines:
(§1)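 MTT viability assay on HepG-2 and MCF-7 cells with serial dilutions of compound for 24 hr. Viability is expressed as percent of untreated cells (taken as 100%). IC50 is the concentration inhibiting growth by 50%, mean ± SD of three independent experiments.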
On the technique in general: Formazan colour is commonly taken as a measure of viable cells.

The test system of assay [3] is HepG2. Nature of the assay: Radiosensitizing activity against human HepG2 cells assessed as downregulation of XIAP mRNA expression pretreated with compound followed by exposure to 8 Gy gamma irradiation by real time RT-PCR analysis. The assay is classed as functional, cell-based.
The subject of assay [4] is HepG2. Nature of the assay: Cell cycle arrest in human HepG2 cells assessed as accumulation of cells at G2/M phase measured by flow cytometry ( Rvb = 21.7%). The assay is classed as functional.
For assay [5], the system named is HepG2. Nature of the assay: Induction of apoptosis in human HepG2 cells assessed as late apoptotic cells by Annexin V-FITC/propidium iodide staining based flow cytometric analysis (reference value: 0.507 %). Type of assay: functional.
The nature of assay [6]: Downregulation of XIAP mRNA expression in human HepG2 cells by real time RT-PCR analysis relative to control. Type of assay: functional. In a few lines:
(§2)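 HepG-2 cells were treated with compound. Survivin, XIAP and p21 mRNA were quantified by real-time RT-PCR, with each triplicate's Ct normalized to GAPDH. Expression is relative to control.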
In general terms: Quantitative PCR measures a nucleic acid by following its amplification.

Assay [7] concerns HepG2. Nature of the assay: Induction of apoptosis in human HepG2 cells assessed as early apoptotic cells by Annexin V-FITC/propidium iodide staining based flow cytometric analysis (reference value: 5.06 %). The assay is classed as functional.
For assay [8], the system named is HepG2. Nature of the assay: Induction of apoptosis in human HepG2 cells assessed as increase in caspase-3 level by ELISA relative to control. Type of assay: functional. In a few lines:
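HepG-2 cells were treated with compound, with DMSO-treated cells as control. Caspase-3 secreted into the culture medium was measured by ELISA, given as mean ± SD, n = 3.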

In assay [9] the test system is HepG2. Nature of the assay: Radiosensitizing activity against human HepG2 cells assessed as downregulation of Survivin mRNA expression pretreated with compound followed by exposure to 8 Gy gamma irradiation by real time RT-PCR analysis. The assay is classed as functional, cell-based.
For assay [10], the system named is HepG2. Nature of the assay: Cell cycle arrest in human HepG2 cells assessed as accumulation of cells at S phase measured by flow cytometry (reference value: 6.08%). Type of assay: functional.
Assay [11] has as its system HepG2. Nature of the assay: Induction of apoptosis in human HepG2 cells assessed as viable cells by Annexin V-FITC/propidium iodide staining based flow cytometric analysis (reference value: 94.4 %). The assay is classed as functional.
The target in assay [12] is Epidermal growth factor receptor (Homo sapiens, UniProt P00533). Nature of the assay: Inhibition of EGFR (unknown origin).
The test system of assay [13] is MCF7. Nature of the assay: Radiosensitizing activity against human MCF7 cells assessed as reduction in cell viability pretreated with compound followed by exposure to 8 Gy gamma irradiation and measured by MTT assay. The assay is classed as functional, cell-based. The following applies: MCF7, light or radiation study. The method in brief: (§3)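 HepG-2 and MCF-7 cells containing compound received a single dose of 8 Gy gamma radiation. Cytotoxicity was then measured, with IC50 as the mean ± SD of three independent experiments.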

Assay [14] in a line: Upregulation of p21 mRNA expression in human HepG2 cells by real time RT-PCR analysis relative to control. Type of assay: functional. The method in brief: as §2
In assay [15] the test system is HepG2. Nature of the assay: Induction of apoptosis in human HepG2 cells assessed as necrotic cells by Annexin V-FITC/propidium iodide staining based flow cytometric analysis (reference value: 0.007 %). The assay is classed as functional.
Assay [16] concerns MCF7. Nature of the assay: Cytotoxicity against human MCF7 cells measured after 24 hrs by MTT assay. Type of assay: functional, cell-based. The following applies: MCF7, 24 h. The method in brief:
as §1

Assay [17] in a line: Downregulation of Survivin mRNA expression in human HepG2 cells by real time RT-PCR analysis relative to control. Type of assay: functional. In a few lines:
as §2

Assay [18] relates to HepG2. Nature of the assay: Radiosensitizing activity against human HepG2 cells assessed as reduction in cell viability pretreated with compound followed by exposure to 8 Gy gamma irradiation and measured by MTT assay. Type of assay: functional, cell-based. The following applies: HepG2, light or radiation study. In a few lines: as §3

Sequence of Epidermal growth factor receptor (P00533 whole entry): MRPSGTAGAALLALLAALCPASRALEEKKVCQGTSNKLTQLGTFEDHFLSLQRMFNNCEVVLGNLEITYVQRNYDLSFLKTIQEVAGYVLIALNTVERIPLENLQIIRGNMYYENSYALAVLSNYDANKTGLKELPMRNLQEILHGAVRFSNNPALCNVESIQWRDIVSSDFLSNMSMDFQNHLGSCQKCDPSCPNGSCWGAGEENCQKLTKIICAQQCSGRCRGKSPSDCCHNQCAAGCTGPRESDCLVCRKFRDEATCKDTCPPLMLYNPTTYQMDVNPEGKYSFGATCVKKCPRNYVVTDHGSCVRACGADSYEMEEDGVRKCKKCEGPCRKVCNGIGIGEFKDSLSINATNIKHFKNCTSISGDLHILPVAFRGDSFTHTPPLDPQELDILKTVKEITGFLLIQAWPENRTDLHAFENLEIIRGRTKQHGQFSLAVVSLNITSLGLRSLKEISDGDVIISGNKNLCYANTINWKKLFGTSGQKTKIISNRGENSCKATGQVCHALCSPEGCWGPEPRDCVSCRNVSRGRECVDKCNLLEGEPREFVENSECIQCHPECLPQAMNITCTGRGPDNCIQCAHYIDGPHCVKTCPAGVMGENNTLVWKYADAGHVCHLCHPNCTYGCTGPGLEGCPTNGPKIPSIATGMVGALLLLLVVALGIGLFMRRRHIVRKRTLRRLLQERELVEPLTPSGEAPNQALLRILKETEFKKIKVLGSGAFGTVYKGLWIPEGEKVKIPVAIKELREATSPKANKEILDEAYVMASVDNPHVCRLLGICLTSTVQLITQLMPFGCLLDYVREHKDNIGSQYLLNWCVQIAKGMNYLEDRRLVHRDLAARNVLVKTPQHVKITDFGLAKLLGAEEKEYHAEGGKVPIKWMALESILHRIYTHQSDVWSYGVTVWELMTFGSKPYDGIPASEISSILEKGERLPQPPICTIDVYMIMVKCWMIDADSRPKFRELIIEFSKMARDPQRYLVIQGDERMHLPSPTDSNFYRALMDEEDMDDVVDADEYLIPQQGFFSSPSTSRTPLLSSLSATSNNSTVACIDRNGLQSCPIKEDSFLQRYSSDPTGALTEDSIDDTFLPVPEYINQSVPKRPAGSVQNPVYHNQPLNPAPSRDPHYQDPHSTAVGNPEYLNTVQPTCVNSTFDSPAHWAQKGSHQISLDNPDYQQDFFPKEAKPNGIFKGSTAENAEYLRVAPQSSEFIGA

Turning to `CCS(=O)(=O)NNC(=O)CSc1nc2ccccc2c(=O)n1Cc1ccc2c(c1)OCO2`, the Activity with HepG2 [1] amounted to 0.039%; in the assay on HepG2 [4], 94.2%; in the assay with HepG2 [5] it was 0.4%; in the assay on HepG2 [7], 13.5%; with HepG2 [8], 50%; with HepG2 [10] it was 2.45%. Moreover, the Activity with HepG2 [11] was found to be 86.1%; in assay [14], 500%; in the assay on HepG2 [15] it was 0.012%. The IC50 in the assay with HepG2 [2] amounted to 8.76 µM; in assay [12], 0.147 µM; in the assay on MCF7 [13] it was 5.93 µM; in the assay with MCF7 [16] it was 15.3 µM; with HepG2 [18], 2.25 µM. For the same molecule, the result with HepG2 [3] and in the assay with HepG2 [9] was Active. In addition, the “inhibition (INH)” value in assay [6] and in [17] was 50% throughout.

In the case of `O=C(CSc1nc2ccccc2c(=O)n1Cc1ccc2c(c1)OCO2)NNC(=S)Nc1ccc(S(=O)(=O)Nc2ccc(Cl)nn2)cc1`, the values for the IC50 in the assay on HepG2 [2] and in the assay with MCF7 [16] were 9.34 µM and 46 µM, respectively.

For `C#Cc1cccc(Nc2ncnc3cc(OCCOC)c(OCCOC)cc23)c1` [ERLOTINIB], the IC50 in the assay with MCF7 [16] is 12.4 µM.

Regarding `O=C(CSc1nc2ccccc2c(=O)n1Cc1ccc2c(c1)OCO2)NNS(=O)(=O)c1ccccc1`, the results for the IC50 in the assay on HepG2 [2] and in the assay with MCF7 [16] were 22.2 µM and 88.9 µM, respectively.

For `Cc1ccc(S(=O)(=O)NNC(=O)CSc2nc3ccccc3c(=O)n2Cc2ccc3c(c2)OCO3)cc1`, the figures for the IC50 in the assay on HepG2 [2] and in the assay with MCF7 [16] were 28.2 µM and 49.8 µM, respectively.

As for `CCC(=O)Nc1ccc(S(=O)(=O)Nc2ccc(/C(C)=N/NC(=O)CSc3nc4ccccc4c(=O)n3Cc3ccc4c(c3)OCO4)cc2)cc1`, the IC50 in the assay with HepG2 [2] was determined as 4.21 µM; in the assay on MCF7 [16], 15.1 µM.

As to `O=c1c2ccccc2[nH]c(=S)n1Cc1ccc2c(c1)OCO2`, the half-inhibitory concentration (IC50) in the assay on HepG2 [2] was 27.3 µM; in the assay on MCF7 [16], 26.6 µM.

With `O=C(CSc1nc2ccccc2c(=O)n1Cc1ccc2c(c1)OCO2)Nc1ccc(F)cc1`, the values for the IC50 with HepG2 [2] and with MCF7 [16] were 7.18 µM and 14.5 µM, respectively.

Take `O=C(CSc1nc2ccccc2c(=O)n1Cc1ccc2c(c1)OCO2)Nc1cc(Cl)c(Cl)cc1Cl`: the IC50 was 12.1 µM in the assay on HepG2 [2] and 26.1 µM in the assay on MCF7 [16].

`COc1cccc2c1C(=O)c1c(O)c3c(c(O)c1C2=O)C[C@@](O)(C(=O)CO)C[C@@H]3O[C@H]1C[C@H](N)[C@H](O)[C@H](C)O1` [DOXORUBICIN] yielded a concentration for half-maximal inhibition (IC50) in the assay with HepG2 [2] of 8.9 µM.

Take `CCS(=O)(=O)Nc1ccc(/C(C)=N/NC(=O)CSc2nc3ccccc3c(=O)n2Cc2ccc3c(c2)OCO3)cc1`: the values for the half-maximal inhibitory concentration (IC50) in the assay on HepG2 [2] and in the assay on MCF7 [16] were 9.08 µM and 13.9 µM, respectively.

For the molecule `O=C(CSc1nc2ccccc2c(=O)n1Cc1ccc2c(c1)OCO2)Nc1ccc(Br)cc1Br`, the Activity came out at 0.06% in the assay with HepG2 [1]; 85.8% in the assay with HepG2 [4]; 0.16% in the assay with HepG2 [5]; 15.4% in the assay on HepG2 [7]; 50% with HepG2 [8]; 2.32% in the assay on HepG2 [10]. For the same molecule, the Activity is 86.6% in the assay with HepG2 [11], 400% in assay [14] and 0.02% with HepG2 [15]. Also, the IC50 came to 4.01 µM with HepG2 [2]; 1.03 µM in assay [12]; 4.91 µM in the assay with MCF7 [13]; 14.9 µM in the assay with MCF7 [16]; 1.76 µM in the assay with HepG2 [18]. In addition, the outcome in the assay on HepG2 [3] and in the assay on HepG2 [9] was Active. In addition, the “inhibition (INH)” value in [6] and in [17] was 50% in each case.

As for `O=C(CSc1nc2ccccc2c(=O)n1Cc1ccc2c(c1)OCO2)Nc1ccccc1Cl`, the IC50 turned out to be 17.9 µM in the assay with HepG2 [2] and 10.3 µM with MCF7 [16].

Consider `O=C(CSc1nc2ccccc2c(=O)n1Cc1ccc2c(c1)OCO2)Nc1ccc(I)cc1`, for which the Activity in the assay on HepG2 [1] was 0.042%; in the assay with HepG2 [4] it was 87.8%; in the assay with HepG2 [5], 0.308%; with HepG2 [7] it was 7.12%; in the assay on HepG2 [8], 50%; in the assay with HepG2 [10] it was 2.73%. For the same molecule, the Activity is listed as 92.5% in the assay on HepG2 [11], 200% in assay [14] and 0.024% with HepG2 [15]. For the same molecule, the IC50 was 13.2 µM with HepG2 [2]; 0.754 µM in assay [12]; 4.69 µM in the assay with MCF7 [13]; 6.84 µM in the assay with MCF7 [16]; 4.32 µM with HepG2 [18]. Besides, the result with HepG2 [3] and in the assay on HepG2 [9] was Active. Further, the “inhibition (INH)” value in assay [6] and in [17] was 50% throughout.

With `O=C(CSc1nc2ccccc2c(=O)n1Cc1ccc2c(c1)OCO2)NNC(=S)Nc1ccc(S(=O)(=O)Nc2ccccn2)cc1`, the values for the IC50 in the assay with HepG2 [2] and in the assay on MCF7 [16] were 36.9 µM and 3.87 µM, respectively.

As for `NNC(=O)CSc1nc2ccccc2c(=O)n1Cc1ccc2c(c1)OCO2`, the IC50 worked out at 8.15 µM in the assay with HepG2 [2] and 20.7 µM with MCF7 [16].

As for `O=C(CSc1nc2ccccc2c(=O)n1Cc1ccc2c(c1)OCO2)Nc1ccc(Br)cc1`, the IC50 in the assay with HepG2 [2] stood at 11.1 µM; in the assay with MCF7 [16], 20.4 µM.

For `CC(=O)Nc1ccc(S(=O)(=O)NNC(=O)CSc2nc3ccccc3c(=O)n2Cc2ccc3c(c2)OCO3)cc1`, the IC50 with HepG2 [2] turned out to be 33.9 µM; in the assay on MCF7 [16] it was 11.4 µM.

With `O=C(CSc1nc2ccccc2c(=O)n1Cc1ccc2c(c1)OCO2)Nc1ccccc1F`, the Activity was found to be 0% with HepG2 [1]; 92.9% in the assay with HepG2 [4]; 0.762% in the assay with HepG2 [5]; 12.6% with HepG2 [7]; 100% in the assay on HepG2 [8]; 0.071% with HepG2 [10]. Further, the Activity in the assay on HepG2 [11] was determined as 84.5%; in assay [14], 400%; with HepG2 [15], 0.02%. Moreover, the IC50 in the assay with HepG2 [2] is 2.46 µM; in [12], 0.207 µM; with MCF7 [13], 3.06 µM; in the assay on MCF7 [16], 5.86 µM; with HepG2 [18], 1.56 µM. In addition, the outcome in the assay with HepG2 [3] and in the assay on HepG2 [9] was Active. In addition, the “inhibition (INH)” value in [6] and in assay [17] was 50% each time.

On to `O=C(CSc1nc2ccccc2c(=O)n1Cc1ccc2c(c1)OCO2)Nc1cccc(F)c1`, for which the IC50 turned out to be 8.51 µM in the assay on HepG2 [2] and 7.6 µM in the assay with MCF7 [16].
